Data published in ChEMBL document CHEMBL1125920, “Synthesis and biological activity of 5-alkyl-1,7,8-trisubstituted-6-fluoroquinoline-3-carboxylic acids” (1991).
In brackets after ≈: the same amount, converted by molar mass.

Assays:
Escherichia coli = test: Antibacterial activity was determined against gram negative organism, E. coli(vogel); type: functional
How it was run: (§1)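 MIC by standard microtitration against a panel of 10 representative Gram-negative and Gram-positive organisms; values reported in µg/mL.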

Staphylococcus aureus [1] = test: Antibacterial activity was determined against gram positive organism, Staphylococcus aureus (H228); type: functional; how it was run: as §1
Enterococcus faecalis = test: Antibacterial activity was determined against gram positive organism, Streptococcus faecalis (MGH-2); type: functional; how it was run: as §1
Pseudomonas aeruginosa = test: Antibacterial activity was determined against gram negative organism, Pseudomonas aeruginosa (UI-18); type: functional; how it was run: as §1
Bacteria = test: Antibacterial activity was determined against gram negative organism, Providencia rettgeri. (M1771); type: functional; how it was run: as §1
[2] = MIC ratio measured as the mean MICs of gram-positive bacteria; type: functional
How it was run: (§2)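 Geometric mean of the MICs (µg/mL) over the Gram-negative or the Gram-positive strains of the 10-organism microtitration panel, calculated separately for each class.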

Streptococcus pneumoniae = test: Antibacterial activity was determined against gram positive organism, Streptococcus pneumoniae (SV-1); type: functional; how it was run: as §1
Streptococcus pyogenes = test: Antibacterial activity was determined against gram positive organism, Streptococcus pyogenes (C203); type: functional; how it was run: as §1
Enterobacter cloacae = test: Antibacterial activity against gram negative organism, […] (MA2646); type: functional
Staphylococcus aureus [3] = test: Antibacterial activity was determined against gram positive organism, Staphylococcus aureus (UC76); type: functional; how it was run: as §1
[4] = MIC ratio measured as the mean MICs of gram-negative bacteria; type: functional; how it was run: as §2
[5] = molecular target: DNA gyrase (Escherichia coli) (UniProt P0AES6+P0AES4)
Klebsiella pneumoniae = test: Antibacterial activity was determined against gram negative organism, K. pneumoniae (MGH-2); type: functional; how it was run: as §1

Structure (SMILES) | MIC (Escherichia coli) | MIC (Staphylococcus aureus [1]) | MIC (Enterococcus faecalis) | MIC (Pseudomonas aeruginosa) | MIC (Bacteria) | MIC (Streptococcus pneumoniae) | MIC (Streptococcus pyogenes) | MIC (Enterobacter cloacae) | MIC (Staphylococcus aureus [3]) | DNA cleavage [5] | MIC (Klebsiella pneumoniae) | Ratio [2] | Ratio [4]
CCNCC1CCN(c2cc3c(c(C)c2F)c(=O)c(C(=O)O)cn3-c2ccc(F)cc2F)C1 (configuration not stated) | 0.4 mg/L (≈ 0.871 µM) | 0.1 mg/L (≈ 0.218 µM) | 0.2 mg/L (≈ 0.435 µM) | 3.1 mg/L (≈ 6.75 µM) | 1.6 mg/L (≈ 3.48 µM) | 0.025 mg/L (≈ 0.0544 µM) | 0.025 mg/L (≈ 0.0544 µM) | 0.8 mg/L (≈ 1.74 µM) | 0.025 mg/L (≈ 0.0544 µM) | 0.75 µg/mL | 0.8 mg/L (≈ 1.74 µM) | 0.05 | 1.05
CCn1cc(C(=O)O)c(=O)c2cc(F)c(N3CCNCC3)c(F)c21 | 0.1 mg/L (≈ 0.296 µM) | 1.6 mg/L (≈ 4.74 µM) | 1.6 mg/L (≈ 4.74 µM) | 0.8 mg/L (≈ 2.37 µM) | 0.2 mg/L (≈ 0.593 µM) | 3.1 mg/L (≈ 9.19 µM) | 3.1 mg/L (≈ 9.19 µM) | 0.1 mg/L (≈ 0.296 µM) | 0.4 mg/L (≈ 1.19 µM) | 2.5 µg/mL | 0.1 mg/L (≈ 0.296 µM) | 0.27 | 0.17
Cc1c(F)c(N2CCC(C)(CN)C2)c(F)c2c1c(=O)c(C(=O)O)cn2C1CC1 (configuration not stated) | 0.05 mg/L (≈ 0.128 µM) | 0.006 mg/L (≈ 0.0153 µM) | 0.025 mg/L (≈ 0.0639 µM) | 0.8 mg/L (≈ 2.04 µM) | 0.2 mg/L (≈ 0.511 µM) | 0.003 mg/L (≈ 0.00766 µM) | 0.003 mg/L (≈ 0.00766 µM) | 0.05 mg/L (≈ 0.128 µM) | 0.003 mg/L (≈ 0.00766 µM) | 3.75 µg/mL | 0.1 mg/L (≈ 0.255 µM) | 0.0053 | 0.13
Cc1c(F)c(N2CCNC(C)C2)cc2c1c(=O)c(C(=O)O)cn2-c1ccc(F)cc1F (configuration not stated) | 0.1 mg/L (≈ 0.232 µM) | 0.1 mg/L (≈ 0.232 µM) | 0.4 mg/L (≈ 0.927 µM) | 1.6 mg/L (≈ 3.71 µM) | 0.8 mg/L (≈ 1.85 µM) | 0.05 mg/L (≈ 0.116 µM) | 0.1 mg/L (≈ 0.232 µM) | 0.2 mg/L (≈ 0.464 µM) | 0.025 mg/L (≈ 0.0579 µM) | 1.75 µg/mL | 0.4 mg/L (≈ 0.927 µM) | 0.087 | 0.4

Further lines, with some results ahead:

MIC (Escherichia coli) | MIC (Staphylococcus aureus [1]) | MIC (Enterococcus faecalis) | MIC (Pseudomonas aeruginosa) | MIC (Bacteria) | MIC (Streptococcus pneumoniae) | MIC (Streptococcus pyogenes) | MIC (Enterobacter cloacae) | MIC (Staphylococcus aureus [3]) | DNA cleavage [5] | MIC (Klebsiella pneumoniae) | Structure (SMILES) | Ratio [2] | Ratio [4]
0.05 mg/L (≈ 0.12 µM) | 0.05 mg/L (≈ 0.12 µM) | 0.1 mg/L (≈ 0.24 µM) | 0.8 mg/L (≈ 1.92 µM) | 0.2 mg/L (≈ 0.479 µM) | 0.025 mg/L (≈ 0.0599 µM) | 0.05 mg/L (≈ 0.12 µM) | 0.05 mg/L (≈ 0.12 µM) | 0.013 mg/L (≈ 0.0311 µM) | 0.37 µg/mL | 0.1 mg/L (≈ 0.24 µM) | Cc1c(F)c(N2CCC(N)C2)cc2c1c(=O)c(C(=O)O)cn2-c1ccc(F)cc1F (configuration not stated) | 0.038 | 0.13
0.1 mg/L (≈ 0.313 µM) | 0.8 mg/L (≈ 2.51 µM) | 0.8 mg/L (≈ 2.51 µM) | 0.8 mg/L (≈ 2.51 µM) | 0.2 mg/L (≈ 0.626 µM) | 0.4 mg/L (≈ 1.25 µM) | 0.4 mg/L (≈ 1.25 µM) | 0.1 mg/L (≈ 0.313 µM) | 0.1 mg/L (≈ 0.313 µM) | 2.5 µg/mL | 0.2 mg/L (≈ 0.626 µM) | CCn1cc(C(=O)O)c(=O)c2cc(F)c(N3CCC(N)C3)cc21 (configuration not stated) | 0.4 | 0.2
0.1 mg/L (≈ 0.268 µM) | 0.025 mg/L (≈ 0.0669 µM) | 0.1 mg/L (≈ 0.268 µM) | 1.6 mg/L (≈ 4.28 µM) | 0.8 mg/L (≈ 2.14 µM) | 0.006 mg/L (≈ 0.0161 µM) | 0.013 mg/L (≈ 0.0348 µM) | 0.1 mg/L (≈ 0.268 µM) | 0.006 mg/L (≈ 0.0161 µM) | 0.75 µg/mL | 0.4 mg/L (≈ 1.07 µM) | Cc1c(F)c(N2CCC(C)(CN)C2)cc2c1c(=O)c(C(=O)O)cn2C1CC1 (configuration not stated) | 0.016 | 0.35
1.6 mg/L (≈ 4.26 µM) | 1.6 mg/L (≈ 4.26 µM) | 1.6 mg/L (≈ 4.26 µM) | 25 mg/L (≈ 66.6 µM) | 12.5 mg/L (≈ 33.3 µM) | 0.8 mg/L (≈ 2.13 µM) | 1.6 mg/L (≈ 4.26 µM) | 3.1 mg/L (≈ 8.26 µM) | 0.4 mg/L (≈ 1.07 µM) | 3 µg/mL | 6.3 mg/L (≈ 16.8 µM) | CCNCC1CCN(c2cc3c(c(C)c2F)c(=O)c(C(=O)O)cn3CC)C1 (configuration not stated) | 1.06 | 6.28
0.2 mg/L (≈ 0.6 µM) | 1.6 mg/L (≈ 4.8 µM) | 1.6 mg/L (≈ 4.8 µM) | 3.1 mg/L (≈ 9.3 µM) | 1.6 mg/L (≈ 4.8 µM) | 1.6 mg/L (≈ 4.8 µM) | 3.1 mg/L (≈ 9.3 µM) | 0.2 mg/L (≈ 0.6 µM) | 0.4 mg/L (≈ 1.2 µM) | 6.3 µg/mL | 0.8 mg/L (≈ 2.4 µM) | CCn1cc(C(=O)O)c(=O)c2c(C)c(F)c(N3CCC(N)C3)cc21 (configuration not stated) | 1.38 | 0.69
